Many of the other results were omitted from the sample, so hits are more common in it than they were.
CHOP UPR activ = activators of apoptotic CHOP UPR arm, primary screen, cell-based, CHO-CHOP luciferase reporter, luminescence, uHTS | UPR activation; percent of tunicamycin response over DMSO baseline | activation, % at 10 µM | 330,000 compounds, 0.34% hits;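 active means at 10 µM dose, activation of 40% or more, normalized to positive control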;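 further: 100% = tunicamycin at 10 µg/mL and 0% = DMSO alone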
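Assay system: CHO-CHOP cells, stable luciferase reporter of PERK-eIF2a-CHOP signalling / Buffer or medium: F12 plus 10% serum / Compound dosing: one dose, 10 µM in 0.5% DMSO / Times: 6 h compound treatment, 37 °C / Technique: luciferase luminescence / Read-out: % reporter activation, DMSO baseline versus tunicamycin full activation / Benchmarks: tunicamycin and DMSO controls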
XBP1 UPR activ = activators of adaptive XBP1 UPR arm, primary screen, cell-based, CHO-XBP1 luciferase reporter, luminescence, uHTS; IRE1-XBP1 UPR activation; percent of tunicamycin response, DMSO as zero; activation, % at 20 µM; 330,000 compounds, 0.33% hits;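 active means versus positive control, 20 µM dose yields 30% or more activation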;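 further: 100% = tunicamycin at 10 µg/mL and 0% = DMSO only wells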
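Signal: luciferase luminescence; Assay system: CHO-XBP1 luciferase reporter cells; Amount: one thousand reporter cells per well; Dosing: 20 µM single concentration, DMSO 1%; Benchmarks: high control tunicamycin 10 µg/mL final, low control DMSO vehicle only; Schedule: 6 h compound exposure at 37 °C, 5% CO2; Evaluation: percent activation relative to tunicamycin reference.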
CHOP inh = inhibitors of CHOP promoter induction, primary screen, cell-based, unfolded protein response, luciferase reporter. CHO-K1 CHOP-promoter luciferase, tunicamycin-induced, 15-18 h. inhibition, % at 10 µM. 220,000 compounds, 3.8% hits. AID 2732, 2010;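 active means compounds that reduced the stress-induced luciferase reporter signal by more than about 70% of percent inhibition, limit read from the data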;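 further: 0% = tunicamycin plus vehicle and 100% = wells without tunicamycin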
hiPSC survival = enhancers of single-cell hiPSC survival, primary screen, ATPlite luminescence. 100% = ROCK inhibitor wells, 0% = DMSO. 360,000 compounds, 0.044% hits. AID 602274, 2012. survival enhancement, % at 20 µM; in the data active means survival enhancement above about 18%;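 further: cells exposed to compounds for 16 hours before the ATP read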
Cardio protect = cardioprotection against H2O2-induced cell death, primary screen, uHTS, H9c2 cells, ATPLite luminescence; 360,000 compounds, 0.63% hits; AID 588492, 2011; protection from H2O2 cell death, % at 20 µM; H9c2 cardiomyocytes, H2O2 injury protection, 2 h;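 active means compounds giving at least 50% protection of heart cells from peroxide-induced death in the single-dose screen, raw or plate-pattern-corrected value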;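 further: 0% = DMSO wells with peroxide and 100% = DMSO wells without peroxide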
UPR XBP1 confirm = IRE1-XBP1 UPR arm activators, confirmation, cell-based, CHO-XBP1 luciferase reporter, luminescence, single concentration. 1,000 compounds, 63% hits. activation, % at 20 µM. shares compounds with XBP1 UPR activ;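 active means reporter signal at least 30% of the positive control's activation in two or more of four replicate wells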;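 further: plate controls were DMSO negative control for no effect and tunicamycin 10 µg/mL positive control for full effect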
Numbers without * were called inactive; . = not tested or not shown.

SMILES	CHOP UPR activ	XBP1 UPR activ	CHOP inh	hiPSC survival	Cardio protect	UPR XBP1 confirm
CC(C)C[C@H]1CN([C@@H](Cc2ccccc2)CN2CCC[C@@H]2CN2C(=O)C(=O)NC[C@@H]2Cc2ccccc2)C(=O)C(=O)N1CCc1ccccc1	.	.	.	2	-3	.
COc1ccc(Nc2oc(COc3ccc(Cl)cc3)nc2C#N)cc1	2	1	28	0	-19	.
O=C(OCn1ncc(Br)c(Br)c1=O)c1ccc(F)cc1	-11	-6	.	-3	-28	.
C[C@H]1CN([C@@H](C)CO)C(=O)c2cc(NC(=O)C3CCCCC3)ccc2O[C@H]1CN(C)S(=O)(=O)c1ccccc1	1	1	.	1	9	.
COc1ccc(CCNC(=O)COC(=O)c2cc(S(=O)(=O)N3CCCC3)ccc2O)cc1	-2	-3	.	0	-2	.
Cc1ccc2c(c1)C(=O)C(=O)N2Cc1ccc(Cl)cc1	5	37*	.	-2	-11	30*
CCN(CC)c1ccc(N=C2C=CC(=O)C=C2NC(C)=O)cc1	.	.	.	-1	-13	.
COc1cc(/C=N/NC(=O)c2sc3nc(C)cc(C)c3c2N)ccc1O	1	46*	59	-1	53*	16
O=C1C2C3C=CC(CC3)C2C(=O)N1/N=C/c1ccc(O)c(O)c1 (stereo not given)	23	45*	9	-1	6	18
Cc1ccc(/C=C2/Sc3ccc(C(=O)NCc4ccccn4)cc3NC2=O)cc1	7	32*	.	0	-3	0
Cc1ccc2nc(Nc3nc(-c4ccccc4)cc(=O)[nH]3)nc(C)c2c1	5	67*	48	-1	15	72*
Cc1cc2cc(CNC(=O)Nc3cccc(Cl)c3)ccc2n1C	0	-2	17	-1	10	.
CCCc1nnc(SCC(=O)Nc2cc(C)on2)n1CCOC	1	-4	.	-1	0	.
CCc1nnc(NC(=O)C(CC)c2ccccc2)s1 (stereo not given)	1	-5	9	0	-2	.
Cc1nc2ccccc2c(=O)n1-c1cccc(NC(=O)c2cccs2)c1	-1	-2	.	0	-11	.
NS(=O)(=O)c1ccc(NC(=O)COC(=O)c2cn(-c3ccccc3)nc2-c2ccc(F)cc2)cc1	3	68*	78*	-1	0	89*
COc1cnc(-c2ccccn2)nc1Oc1ccc(Cl)c2ccccc12	28	31*	81*	0	42	24
O=C(Nc1ccc(Cc2ccncc2)cc1)c1cccc([N+](=O)[O-])c1	1	1	-21	2	-6	.
CC(C)(C)C(=O)NC(=S)Nc1cc(C(F)(F)F)ccc1N1CCOCC1	0	1	47	2	3	.
CCCCCCCCN1C(=O)[C@H](CC(=O)NCCCOC)C[C@@]2(C(=O)OC)CCCCC=C12	.	.	.	-1	.	.
O=c1cc2oc3cc(O)c(O)cc3c(-c3ccccc3[N+](=O)[O-])c-2cc1O	-2	34*	.	0	24	35*
Cc1nc2cccc(C)n2c(=O)c1Cl	-2	38*	12	2	0	4
CC1(C)Cc2nc3oc4c(=O)n(CC(=O)Nc5cccc(Cl)c5)cnc4c3cc2CO1	11	59*	-17	1	1	20
O=c1cc(CN2CCN(c3ccccc3)CC2)c2cc(O)c(-c3ccccc3)cc2o1	16	60*	-22	-2	2	113*
O=C(Nc1cccnc1)/C(N=Nc1ccc(Cl)c(C(F)(F)F)c1)=C(\O)c1ccccc1	13	49*	9	-2	-5	27
SMILES	CHOP UPR activ	XBP1 UPR activ	CHOP inh	hiPSC survival	Cardio protect	UPR XBP1 confirm
CCCNC(=O)c1c(N)n(-c2ccc3c(c2)OCO3)c2nc3ccccc3nc12	20	44*	80*	-3	-7	29*
CCOC(=O)c1c(C)[nH]c(C(=O)COc2ccc3ccc(=O)oc3c2)c1C	0	41*	.	0	52*	3
O=C(Nc1ccc2oc(-c3ccccc3Cl)nc2c1)c1cncc(Br)c1	4	32*	71*	2	-12	80*
COC(=O)c1sccc1NC(=O)Nc1ccccc1Cl	0	2	.	0	2	.
Cc1cc(C)cc(NC(=O)COC(=O)CCC2CCCC2)c1	1	0	.	-2	-4	.
Cc1ccc2c(c1)N(CC(=O)NCc1cccs1)C(=O)C(C)O2 (stereo not given)	0	3	-22	4	4	.
COc1ccc(-c2cc(C(=O)Nc3cc(OC)cc(C(=O)Nc4cccc(C(F)(F)F)c4)c3)[nH]n2)cc1	29	37*	23	-3	19	18
Cc1ccc2nc(Nc3nc(C)cc(-c4ccccc4)n3)[nH]c(=O)c2c1	7	31*	48	0	30	62*
Nc1nc(N)c2[nH]c(=S)[nH]c2n1	.	.	.	3	4	.
CC1(C(=O)NS(=O)(=O)Cc2ccccc2)CCN1C(=O)Cc1ccccc1Cl (stereo not given)	.	.	.	19	8	.
C=C(C)[C@@H]1CC[C@]2(C(=O)O)CC[C@]3(C)C(CCC4[C@@]5(C)CC[C@H](O)C(C)(C)C5CC[C@]43C)C12 (stereo not given in full)	-2	40*	.	0	3	6
COc1ccc(-c2csc(NC(=O)Cc3ccccc3)n2)cc1OC	2	-3	.	0	4	.
CC(C)n1c(CNC(=O)c2ccccc2F)nnc1SCC(=O)NC1CCCCC1	.	.	.	-1	0	.
Fc1cccc(Cc2noc(CN3CCCCC3c3ccccn3)n2)c1 (stereo not given)	0	0	11	3	-6	.
Cc1ccc2nc(SCC(=O)c3c(C)[nH]c4ccccc34)[nH]c2c1	4	2	-101	-1	1	.
O=C(CCn1c2c(c3ccccc31)CCCC2)NNC(=O)c1ccccc1Cl	-1	36*	22	3	2	0
Cn1c(=O)c2c(nc(N3CCCCC3)n2C)n(C)c1=O	-3	52*	-26	0	-23	0
CCn1nc(C)cc1C(=O)Sc1cccc(Br)c1	8	97*	19	1	13	9
COc1ccc(Nc2ncnc3sc(C)cc23)c(OC)c1	5	30*	.	1	8	1
O=C(Nc1cccnc1)c1sc(Nc2ccccc2F)nc1-c1ccccc1	4	38*	-7	2	-4	23

Source: PubChem
